From ChEMBL document CHEMBL1124366, “Synthesis and biological properties of N63-carboxamides of teicoplanin antibiotics. Structure-activity relationships” (J Med Chem, 1989)
Values after ≈ are worked out from the molar mass of the structure shown.

Columns and labels:
Streptococcus pyogenes [1] = assay: In vivo effective dose given perorally to mice infected with Streptococcus pyogenes C 203; format: functional; conditions: po
Outline: (§1)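 Mice (five per treatment group, five groups) infected intraperitoneally with about 10⁵ cells of Strep. pyogenes C 203, about 100× the LD50. ED50 (mg/kg) was calculated from the percentage of mice surviving at each dose on day 7.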

Streptococcus pyogenes [2] = assay: Subcutaneously administration into mice infected with Streptococcus pyogenes C 203; format: functional; conditions: sc; outline: as §1
Staphylococcus sp. [3] = assay: Minimum inhibitory concentration of compound against 16 different strains of staphylococcus species; format: functional
Outline: (§2)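 Agar dilution on Iso-Sensitest agar against clinical coagulase-negative staphylococcal isolates, including methicillin-resistant strains. Final inoculum about 10⁴ cfu/mL.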

[4] = tested on: Staphylococcus epidermidis; assay: In vitro minimum inhibitory concentration against Staphylococcus epidermis ATCC 12228; format: functional
[5] = tested on: Staphylococcus epidermidis; assay: Minimum inhibitory concentration of compound against 12 strains of Staphylococcus epidermidis; format: functional; outline: as §2
[6] = tested on: Staphylococcus epidermidis; assay: 50 percent Minimum inhibitory concentration of compound against 12 strains of Staphylococcus epidermidis; format: functional; outline: as §2
[7] = tested on: Staphylococcus epidermidis; assay: 90 percent Minimum inhibitory concentration of compound against 12 strains of Staphylococcus epidermidis; format: functional; outline: as §2
Staphylococcus sp. [8] = assay: 50 percent Minimum inhibitory concentration of compound against 16 different strains of staphylococcus species; format: functional; outline: as §2
Staphylococcus sp. [9] = assay: 90 percent Minimum inhibitory concentration of compound against 16 different strains of staphylococcus species; format: functional; outline: as §2
[10] = tested on: Staphylococcus haemolyticus; assay: In vitro minimum inhibitory concentration against Staphylococcus hemolyticus 602 cell line; format: functional; conditions: strain 602
Staphylococcus aureus [11] = assay: In vitro minimum inhibitory concentration against Staphylococcus aureus Tour; format: functional
Streptococcus pneumoniae = assay: In vitro minimum inhibitory concentration against Streptococcus pneumoniae UC41; format: functional
[12] = tested on: Staphylococcus haemolyticus; assay: Minimum inhibitory concentration of compound against 8 strains of Staphylococcus hemolyticus; format: functional; outline: as §2
[13] = tested on: Staphylococcus haemolyticus; assay: 50 percent Minimum inhibitory concentration of compound against 8 strains of Staphylococcus hemolyticus; format: functional; outline: as §2
[14] = tested on: Staphylococcus haemolyticus; assay: 90 percent Minimum inhibitory concentration of compound against 8 strains of Staphylococcus hemolyticus; format: functional; outline: as §2
Streptococcus pyogenes [15] = assay: In vitro minimum inhibitory concentration against Streptococcus pyogenes C 203; format: functional
Enterococcus faecalis = assay: In vitro minimum inhibitory concentration against Streptococcus faecalis ATCC 7080; format: functional
Staphylococcus aureus [16] = assay: In vitro minimum inhibitory concentration of compound against Staphylococcus aureus Tour; format: organism-based

MIC (Staphylococcus sp. [3])	MIC [4]	MIC [5]	MIC50 [6]	MIC90 [7]	MIC50 (Staphylococcus sp. [8])	MIC90 (Staphylococcus sp. [9])	MIC (Staphylococcus aureus [11])	MIC (Streptococcus pneumoniae)	MIC (Streptococcus pyogenes [15])	MIC (Enterococcus faecalis)	MIC (Staphylococcus aureus [16])	Structure (SMILES)	ED50 (Streptococcus pyogenes [1])	ED50 (Streptococcus pyogenes [2])	MIC [10]	MIC [12]	MIC50 [13]	MIC90 [14]
0.25 mg/L (≈ 0.127 µM)	0.06 mg/L (≈ 0.0306 µM)	0.125 mg/L (≈ 0.0637 µM)	0.25 mg/L (≈ 0.127 µM)	1 mg/L (≈ 0.509 µM)	0.5 mg/L (≈ 0.255 µM)	1 mg/L (≈ 0.509 µM)	0.12 mg/L (≈ 0.0611 µM)	0.06 mg/L (≈ 0.0306 µM)	0.06 mg/L (≈ 0.0306 µM)	0.12 mg/L (≈ 0.0611 µM)	–	CC(=O)N[C@@H]1[C@H](O[C@@H]2c3ccc(c(Cl)c3)Oc3cc4cc(c3O[C@@H]3O[C@@H](CO)[C@@H](O)[C@H](O)[C@@H]3NC(=O)CCCCCCC(C)C)Oc3ccc(cc3Cl)C[C@H]3NC(=O)[C@H](N)c5ccc(O)c(c5)Oc5cc(O)cc(c5)[C@H](NC3=O)C(=O)N[C@H]4C(=O)N[C@H]3C(=O)N[C@@H]2C(=O)N[C@H](C(=O)NCCCN(C)C)c2cc(O)cc(O[C@H]4O[C@H](CO)[C@@H](O)[C@@H](O)[C@@H]4O)c2-c2cc3ccc2O)O[C@@H](CO)[C@@H](O)[C@@H]1O	70.7 mg/kg	0.05 mg/kg	0.12 mg/L (≈ 0.0611 µM)	1 mg/L (≈ 0.509 µM)	1 mg/L (≈ 0.509 µM)	2 mg/L (≈ 1.02 µM)
0.25 mg/L (≈ 0.133 µM)	0.25 mg/L (≈ 0.133 µM)	0.25 mg/L (≈ 0.133 µM)	0.5 mg/L (≈ 0.266 µM)	2 mg/L (≈ 1.07 µM)	1 mg/L (≈ 0.533 µM)	4 mg/L (≈ 2.13 µM)	0.12 mg/L (≈ 0.0639 µM)	0.06 mg/L (≈ 0.032 µM)	0.06 mg/L (≈ 0.032 µM)	0.12 mg/L (≈ 0.0639 µM)	–	CCCCC/C=C/CCC(=O)N[C@@H]1[C@H](Oc2c3cc4cc2Oc2ccc(cc2Cl)[C@@H](O[C@@H]2O[C@@H](CO)[C@@H](O)[C@H](O)[C@@H]2NC(C)=O)[C@@H]2NC(=O)[C@H](NC(=O)[C@@H]4NC(=O)[C@H]4NC(=O)[C@@H](Cc5ccc(c(Cl)c5)O3)NC(=O)[C@H](N)c3ccc(O)c(c3)Oc3cc(O)cc4c3)c3ccc(O)c(c3)-c3c(O[C@H]4O[C@H](CO)[C@@H](O)[C@@H](O)[C@@H]4O)cc(O)cc3[C@@H](C(=O)O)NC2=O)O[C@@H](CO)[C@@H](O)[C@@H]1O	170 mg/kg	0.12 mg/kg	4 mg/L (≈ 2.13 µM)	2 mg/L (≈ 1.07 µM)	16 mg/L (≈ 8.52 µM)	32 mg/L (≈ 17 µM)
–	0.12 mg/L (≈ 0.0585 µM)	–	–	–	–	–	–	0.06 mg/L (≈ 0.0292 µM)	0.06 mg/L (≈ 0.0292 µM)	0.12 mg/L (≈ 0.0585 µM)	0.12 mg/L (≈ 0.0585 µM)	CC(=O)N[C@@H]1[C@H](O[C@@H]2c3ccc(c(Cl)c3)Oc3cc4cc(c3O[C@@H]3O[C@@H](CO)[C@@H](O)[C@H](O)[C@@H]3NC(=O)CCCCCCC(C)C)Oc3ccc(cc3Cl)C[C@H]3NC(=O)[C@H](N)c5ccc(O)c(c5)Oc5cc(O)cc(c5)[C@H](NC3=O)C(=O)N[C@H]4C(=O)N[C@H]3C(=O)N[C@@H]2C(=O)N[C@H](C(=O)NC2CCN(Cc4ccccc4)CC2)c2cc(O)cc(O[C@H]4O[C@H](CO)[C@@H](O)[C@@H](O)[C@@H]4O)c2-c2cc3ccc2O)O[C@@H](CO)[C@@H](O)[C@@H]1O	> 300 mg/kg	0.08 mg/kg	4 mg/L (≈ 1.95 µM)	–	–	–
